The list is not random: actives were taken first. Their share in the collection is about 1.2%.
ASAP1 GAP inh – ASAP1 ArfGAP inhibition. ASAP1-stimulated ARF1 GTP hydrolysis, GDP FP detection. Q9ULH1. AID 624377. hit rate 0.19% among 360,000. inhibition, % at 16.5 µM; in the data active = inhibition above about 25%
IDE inh – cellular human IDE inhibition | P14735 | HEK cells, FAbetaB cleavage, fluorescence polarization | inhibition, % at 5.59 µM | hit rate 0.41% among 320,000;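 active = percent inhibition above the average of all tested compounds plus 3 SD, set per screening campaign, cut at about 16% in these data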;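 also: IDE supplied by intact live HEK cells; FP after avidin binding of uncleaved biotin substrate so inhibition keeps polarization high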
Target sequence (P14735 whole entry, looked up): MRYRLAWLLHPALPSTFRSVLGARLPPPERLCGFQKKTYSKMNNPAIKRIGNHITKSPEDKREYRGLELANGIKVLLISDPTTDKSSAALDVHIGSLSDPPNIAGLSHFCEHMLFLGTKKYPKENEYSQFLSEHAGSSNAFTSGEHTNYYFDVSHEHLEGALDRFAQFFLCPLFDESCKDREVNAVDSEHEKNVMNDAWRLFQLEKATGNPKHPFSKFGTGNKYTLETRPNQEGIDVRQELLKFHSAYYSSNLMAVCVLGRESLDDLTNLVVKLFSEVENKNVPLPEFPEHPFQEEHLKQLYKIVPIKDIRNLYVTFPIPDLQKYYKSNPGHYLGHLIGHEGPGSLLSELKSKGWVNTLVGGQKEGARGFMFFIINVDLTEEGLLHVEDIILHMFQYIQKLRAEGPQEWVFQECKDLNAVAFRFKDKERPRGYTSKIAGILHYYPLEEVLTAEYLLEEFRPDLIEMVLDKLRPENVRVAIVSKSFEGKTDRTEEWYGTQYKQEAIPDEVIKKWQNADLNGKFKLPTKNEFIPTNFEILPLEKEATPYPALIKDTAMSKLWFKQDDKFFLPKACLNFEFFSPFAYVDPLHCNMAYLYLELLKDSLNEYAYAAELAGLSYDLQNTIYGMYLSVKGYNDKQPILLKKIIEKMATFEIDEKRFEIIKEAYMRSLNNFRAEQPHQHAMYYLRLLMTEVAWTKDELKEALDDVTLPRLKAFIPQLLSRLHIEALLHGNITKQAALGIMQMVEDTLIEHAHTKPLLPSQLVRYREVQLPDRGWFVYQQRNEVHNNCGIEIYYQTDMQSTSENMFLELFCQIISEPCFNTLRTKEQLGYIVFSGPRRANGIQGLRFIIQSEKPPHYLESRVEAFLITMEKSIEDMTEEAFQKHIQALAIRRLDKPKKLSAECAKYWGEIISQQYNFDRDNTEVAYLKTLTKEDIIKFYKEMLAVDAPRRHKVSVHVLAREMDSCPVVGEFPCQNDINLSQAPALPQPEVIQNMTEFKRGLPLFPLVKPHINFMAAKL
ARFGAP1 inh – inhibits rat ARF GTPase activating protein 1 | Q62848 | Arfgap1-stimulated ARF1 GTP hydrolysis, GDP FP detection | inhibition, % at 16.5 µM | hit rate 0.26% among 360,000;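 active = inhibition above a per-plate limit, mean inhibition of low control wells plus 3 SD, cut at about 25% in these data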
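Replicates: Single well per compound | Assay system: Truncated rat Arfgap1 GAP domain | Control set: No-Arfgap1 wells (100%) versus DMSO full-reaction wells (0%) | Times: Enzyme reaction 120 min at 25 °C after 20 min preincubation | Reagent: Human ARF1(Δ1-17)-GTP substrate | Measured by: Tracer-displacement fluorescence polarization with EDTA stop, 620/688 nm | Measure: Percent inhibition of Arfgap1-stimulated GTP hydrolysis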
IDE act – activators of human insulin-degrading enzyme in cells | HEK cells, FAbeta-B cleavage, fluorescence polarization; 0% vehicle, 100% cell-free pure enzyme wells | activation, % at 5.96 µM | hit rate 0.073% among 340,000;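 active = activation above the mean of all tested compounds plus 3 SD, set per screening campaign, cut at about 17% in these data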
PREPL inhibitor – human PREPL enzyme inhibition; Q4J6C6; recombinant PREPL, fluorescence polarization activity-based probe; inhibition, % at 5.96 µM; hit rate 0.68% among 320,000; AID 2751; in the data active = inhibition above about 43%
ARFGAP1 inh conf – rat ARFGAP1 inhibition, confirmed; shares compounds with ARFGAP1 inh; ARFGAP1-stimulated ARF1 GTP hydrolysis, GDP tracer FP; inhibition, % at 16.5 µM; hit rate 30% among 890;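 active = average inhibition over triplicates above the hit cutoff set in the earlier primary screen, cut at about 25% in these data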
Large screens that a line does not name were inactive (follow-up assays come after a bar, where shown).

CCC(=O)N1CCN(c2ccc(NC(=O)c3cc4ccccc4o3)cc2Cl)CC1	none
CCCN1CCN(CCCNC(=O)c2ccc(NC(=O)C3=C(C)OCCS3)cc2)CC1	none
COC(=O)[C@]12CCCCC=C1N(Cc1ccc(Cl)cc1Cl)C(=O)[C@H](CC(=O)NCc1cccs1)C2	none (no result: IDE inh, IDE act, PREPL inhibitor)
O=C(Nc1ccccc1N1CCCC1)c1ccc(Cl)cc1Cl	ARFGAP1 inh 30 | ARFGAP1 inh conf inactive
C=CCc1cc(C(=O)N2CCCCC2)ccc1O	none
O=C(NCCc1nc2ccccc2[nH]1)c1cccc(Br)c1	ARFGAP1 inh 25 | ARFGAP1 inh conf inactive
Cc1ccc[n+](C(C)C(=O)c2ccc(Cl)cc2)c1 (configuration not stated)	ARFGAP1 inh 45 | ARFGAP1 inh conf inactive
O=C(Oc1ccc(-c2ccccc2)cc1)c1ccco1	none (no result: IDE inh, PREPL inhibitor)
CCOc1ccc(NC(=O)NCCN2CCN(c3ccccc3F)CC2)cc1	none
Cc1ccc2nc(-c3ccc(SCC(=O)Nc4nc(C)cs4)nc3)[nH]c2c1	ARFGAP1 inh 25 | ARFGAP1 inh conf 33
CC(=O)N1CCN(S(=O)(=O)c2ccc(C)cc2)C1C (configuration not stated)	ARFGAP1 inh 30 | ARFGAP1 inh conf inactive
CC(=O)Nc1ccc(SC(Sc2ccc(NC(C)=O)cc2)c2ccccc2)cc1	ARFGAP1 inh 30 (no result: IDE inh, PREPL inhibitor) | ARFGAP1 inh conf inactive
CCN(CC)c1ccc(C(=O)OCc2c(C)noc2C)cc1	none
O=C(Nc1ccccc1N1CCCC1)c1cc(Cl)ccc1Cl	none
CC1(Oc2cccc(F)c2)CCN(Cc2ccc(-c3ccccc3)o2)C1 (configuration not stated)	none (no result: IDE inh, IDE act, PREPL inhibitor)
CCOc1ccc(NC(=O)CSc2nnc(-c3ccncc3)n2CC2CCCO2)cc1 (configuration not stated)	none
O=C(NCCc1nc2ccccc2[nH]1)c1ccc(F)cc1	none (no result: ASAP1 GAP inh, ARFGAP1 inh)
COc1ccc(NC(=O)N2CCN(c3ccc([N+](=O)[O-])cc3)CC2)cc1	none
O=C(CSc1nnc(SCc2cccc3ccccc23)s1)N/N=C/c1c[nH]c2ccccc12	ARFGAP1 inh 32 | ARFGAP1 inh conf inactive
COc1ccc(NC(=O)CSc2nnc(-c3ccncc3)n2CC2CCCO2)c(OC)c1 (configuration not stated)	ARFGAP1 inh 26 | ARFGAP1 inh conf inactive
CC(=O)Nc1ccc(NC(=S)Nc2ccccc2)cc1	none
CC(=O)n1c(=O)c2ccccc2c(=O)n1-c1ccccc1	ARFGAP1 inh 32 | ARFGAP1 inh conf inactive
OCC[C@@H]1C[C@@H](O)[C@H](O)[C@@]2(CCCCO2)O1	none
Cc1ccc(/C=N/N(Cc2ccccc2)c2ccccc2)o1	ARFGAP1 inh 33 | ARFGAP1 inh conf inactive
COc1ccc(-c2nc(N)c(C#N)c(-c3cccnc3)c2C)cc1	none
COc1ccc(NC(=O)C(=O)NCCC2CCCCN2S(=O)(=O)c2ccc(F)cc2)cc1 (configuration not stated)	ARFGAP1 inh 28 | ARFGAP1 inh conf inactive
CCCNC(=O)C1(C)CCN(Cc2csc3ccccc23)C1 (configuration not stated)	none (no result: IDE inh, IDE act, PREPL inhibitor)
CC(C)CN(C(=O)COc1ccc2ccc(=O)oc2c1)C1CCS(=O)(=O)C1 (configuration not stated)	none
CN1C(=CC=C2C=C(I)C(=O)C(I)=C2)C(C)(C)c2ccccc21	none (no result: IDE inh, PREPL inhibitor)
COCCCn1c(C)cc(C(=O)CN2c3cccc4cccc(c34)S2(=O)=O)c1C	ARFGAP1 inh 32 | ARFGAP1 inh conf 36
CC(=O)Nc1ccc2c(=O)n(-c3ccccc3)sc2c1	none (no result: IDE inh, IDE act, PREPL inhibitor)
Cn1c(=O)c2c(-c3ccccc3F)c3c(nc2n(C)c1=O)-c1ccccc1C3O (configuration not stated)	ARFGAP1 inh 25 | ARFGAP1 inh conf inactive
Cc1ccc(S(=O)(=O)N2CCN(C(=O)c3ccc4nc[nH]c4c3)CC2)cc1	none
Clc1cccc(Nc2nc(-c3ccncc3)nc3ccccc23)c1	ARFGAP1 inh 39 | ARFGAP1 inh conf 50
Cc1cc(O)c(C(C)C)cc1C1(c2cc(C(C)C)c(O)cc2C)OC(=O)c2ccccc21	ARFGAP1 inh 27 | ARFGAP1 inh conf inactive
CCOC(=O)c1ccc(-c2ccc3c(=O)c4ccccc4n(C)c3c2)cc1F	ARFGAP1 inh 26 | ARFGAP1 inh conf inactive
Cc1ccc(NC(=O)C(C)N=C2NS(=O)(=O)c3ccccc32)cc1F (configuration not stated)	ARFGAP1 inh 38 | ARFGAP1 inh conf inactive
O=C(CC1Sc2ccccc2NC1=O)Nc1cccnc1 (configuration not stated)	none
Clc1ccccc1Nc1nc(-c2ccncc2)nc2ccccc12	none
Cc1ccccc1OCC(=O)N(Cc1cccs1)C1CCS(=O)(=O)C1 (configuration not stated)	ARFGAP1 inh 25 | ARFGAP1 inh conf inactive
COc1ccc2oc(C(=O)OCC(=O)N3CC(C)CC(C)C3)c(C)c2c1 (configuration not stated)	ARFGAP1 inh 31 | ARFGAP1 inh conf 39
Cc1cc(=O)oc2cc(OCc3ccc(C(=O)OCC(=O)Nc4ccccc4OC(F)F)cc3)ccc12	ARFGAP1 inh 42 | ARFGAP1 inh conf 50
COc1ccc2sc(-c3ccc(N(C)C)cc3)c(C#CC(C)(C)O)c2c1	none
COc1ccc(-c2nc3cc(NC(=O)Cc4ccc(OC)c(OC)c4)ccc3o2)cc1	ARFGAP1 inh 25 | ARFGAP1 inh conf inactive
CC(C)=CCC/C(C)=C/Cc1c(O)ccc(C(=O)/C=C/c2ccc(O)cc2)c1O	ARFGAP1 inh 28 | ARFGAP1 inh conf 26
COc1ccc2oc(C(=O)OCC(=O)N3CC(C)OC(C)C3)c(C)c2c1 (configuration not stated)	ARFGAP1 inh 25 | ARFGAP1 inh conf inactive
O=C1CC(=O)N(Cc2ccco2)C(=S)N1	none (no result: ASAP1 GAP inh, ARFGAP1 inh)
COc1ccc(/C=C2\Oc3cc(OCC(=O)N4CCC[C@H]4C(=O)O)ccc3C2=O)c(OC)c1OC	ARFGAP1 inh 26 | ARFGAP1 inh conf inactive
COc1ccc(NC(=O)c2cc(-c3cc(Cl)ccc3OC)n[nH]2)cc1OC	ARFGAP1 inh 28 (no result: IDE inh, IDE act, PREPL inhibitor) | ARFGAP1 inh conf inactive
COc1ccc(NC(=O)c2cc(-c3cc(Cl)ccc3C)n[nH]2)cc1OC	none (no result: IDE inh, IDE act, PREPL inhibitor)
CC(=O)Nc1cccc(-c2ccnc3c2CC(C)(C(=O)Nc2cccc(C(F)(F)F)c2)O3)c1 (configuration not stated)	none (no result: IDE inh, IDE act, PREPL inhibitor)
C/C(=N\N=C(/N)SC1CC(=O)N(c2ccc(Br)cc2)C1=O)c1cccs1 (configuration not stated)	ARFGAP1 inh 27 | ARFGAP1 inh conf inactive
CCOC(=O)c1ccc(-c2c(-c3ccccc3OC)oc3ccccc23)cc1F	none
CNC(=O)[C@@H]1C[C@H]1[C@@H](NC(=O)OCc1ccccc1)c1ccccc1	ARFGAP1 inh 25 | ARFGAP1 inh conf inactive
O=C(Nc1ccc(Cl)cc1)OCc1cn(-c2ccc(Cl)cc2)nn1	ASAP1 GAP inh 78, ARFGAP1 inh 68 | ARFGAP1 inh conf 53
